Results from different studies.
Lines come from different studies, so protocols differ.
Target: Receptor tyrosine-protein kinase erbB-2 (ERBB2, Homo sapiens, UniProt P04626)

C[C@@H]1CN(c2ccc3ncc(-c4ccc5[nH]nc(C6CC6)c5c4)n3n2)C[C@H](C)O1  remaining binding (binding; competition with immobilised ligand; 50 nM): 87%
CS(=O)(=O)N1CCCC(NC(=O)[C@H](CCC2CCCCC2)NC(=O)c2ccc(CNC(=O)c3cnc4ccccn34)cc2)C1 (stereo partly shown)  remaining binding (cell-free assay; competition with immobilised ligand; 0.1 µM): 100%
O=C(NCCCN1CCOCC1)c1ccc(Nc2nccc(-c3cc4ccccc4s3)n2)cc1  remaining binding (binding; competition with immobilised ligand; 1 µM): 93%
O=C(NCC1CCOCC1)c1n[nH]cc1NC(=O)c1c(F)cccc1F  remaining binding (binding; competition with immobilised ligand; 1 µM): 90%
N[C@H]1CCN(c2nccc(-c3cnn4ncccc34)n2)C1  remaining binding (binding; 1 µM): 84%
Cc1cnc(Nc2ccc(C(=O)N3CCC(N4CCCC4)CC3)cc2)nc1-c1cc2ccccc2s1  remaining binding (binding; competition with immobilised ligand; 1 µM): 64%
O=C(Nc1ccc(Oc2ccc(F)cc2)cc1)N1CCc2ncccc2[C@H]1c1ccc(F)cc1  remaining binding (cell-free assay; competition with immobilised ligand; 1 µM): 100%
COc1cnc(Nc2cccc(S(N)(=O)=O)c2)nc1N1CCN(c2ccccc2)CC1  remaining binding (binding; competition with immobilised ligand; 1 µM): 100%
CN(C)c1nccc(-c2cnc3ncccn23)n1  remaining binding (binding; 1 µM): 0%
c1cncc(-c2cccc(Nc3nccc(NC4CCCCC4)n3)c2)c1  remaining binding (binding; competition with immobilised ligand; 10 µM): 51%
COc1cccc(CNC(=O)c2nc3scc(COCc4ccc(C(=O)O)cc4)c3c(=O)[nH]2)c1  remaining binding (cell-free assay; competition with immobilised ligand; 1 µM): 97.2%
CN(C)c1nccc(-c2cnn3ncccc23)n1  remaining binding (binding; 1 µM): 100%
CNCc1ccccc1-c1csc([C@H](C)Nc2nc(C)nc3cc(OC)c(OC)cc23)c1  remaining binding (cell-free assay; competition with immobilised ligand; 1 µM): 100%
CC(C)(C)c1ccc(-c2nc(CBr)nn2-c2cccc(O)c2)cc1  remaining binding (cell-free assay; competition with immobilised ligand; 10 µM): 84%
COc1cc(-c2cn(C3CCc4c(F)cccc4N(CC(F)(F)F)C3=O)nn2)ccc1-n1cnc(C)c1 (stereo not shown)  remaining binding (cell-free assay; competition with immobilised ligand; 1 µM): 100%
C[C@H]1CCN(c2nccc(-c3cnn4ncccc34)n2)C1  remaining binding (binding; 1 µM): 94%
